{"source": "PubChem BioAssay AID504383", "about": "(The Scripps Research Institute Molecular Screening Center, 2011)", "note": "Out of some 2,500 compounds screened, about 1,200 (48%) were called active. So high a share suggests a set chosen from earlier hits. Some of the results follow. Values without a mark were called inactive.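 Rule for the calls: active = mean activation above the low control average plus 3 SD, as set in the primary screen (cut at about 12% in these data); inactive = the rest.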", "data": [{"target": "Troponin I, cardiac muscle (Homo sapiens) + Troponin T, cardiac muscle (Homo sapiens) + Troponin C, slow skeletal and cardiac muscles (Homo sapiens) (UniProt P19429+P45379+P63316)", "assay": "cardiac RTF calcium sensitivity activators, confirmation, biochemical, IANBD-TnC fluorescence, triplicate (AID 504383);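 note: 0% = DMSO at 0.472 mM calcium and 100% = DMSO at 2.9 mM calcium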", "conditions": "IANBD-labeled cardiac RTF, Ca2+ sensitivity fluorescence; at 7.2 µM; active compounds read high; scaled from EC20 to saturating calcium; tested at EC20 calcium, 0.472 mM", "method_in_brief": "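System: Labelled thin filament complex | Technique: Filament fluorescence intensity | Benchmarks: Low control EC20 calcium, high control EC100 calcium | Timing: 15 min at 25 °C | Compound dosing: One dose, 7.2 µM nominal | Probe or stimulus: Ca2+ 0.472 mM, EC20 level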", "values": [{"smiles": "O=C(N/N=C/c1cc(Cl)cc(Cl)c1O)c1ccncc1", "activation": "17.9% (active)"}, {"smiles": "O=C(CCN1C(=O)/C(=C/c2cccs2)SC1=S)NNC(=O)c1cccc(O)c1", "activation": "7.19%"}, {"smiles": "CCC(/C=C1\\Oc2ccc(OC)cc2N1C)=C\\c1sc2ccccc2[n+]1CCCS(=O)(=O)[O-]", "activation": "33.2% (active)"}, {"smiles": "O=C(NC1CCCCC1)C(c1ccc(F)cc1)N(Cc1ccccc1)C(=O)CN1C(=O)c2ccccc2S1(=O)=O", "note": "(stereo not drawn)", "activation": "165% (active)"}, {"smiles": "CN(C)c1ccc(/C=C2\\CCC/C(=C\\c3ccccc3)C2=O)cc1", "activation": "0.5%"}, {"smiles": "CCCCn1c(=O)[nH]c2nc3cc(N)ccc3nc2c1=O", "activation": "0.26%"}, {"smiles": "COc1ccc(S(=O)(=O)N2CCSC2)cc1C", "activation": "2.98%"}, {"smiles": "c1ccc(CCCN2CCN(c3ccccc3)CC2)cc1", "activation": "7.15%"}, {"smiles": "Cc1ccc(C2NC(=O)c3c(sc4c3CCN(C)C4)N2)o1", "note": "(stereo not drawn)", "activation": "12.6% (active)"}, {"smiles": "CC1(C)CC(N2CCCC2)=CC(=[N+]2CCCCC2)C1", "activation": "16% (active)"}, {"smiles": "CC(C)c1ccc(N2C(=O)/C(=C/N(C)C)SC2=S)cc1", "activation": "57.7% (active)"}, {"smiles": "NS(=O)(=O)c1ccc(NCc2c(F)cccc2Cl)cc1", "activation": "45.6% (active)"}, {"smiles": "CCCC1C(c2ccccc2)C(C#N)(C#N)C2(C#N)CC1(N)NC2=O", "note": "(stereo not drawn)", "activation": "10.5%"}, {"smiles": "CC(C)NC(=O)C1CCCN(c2nnc(-n3cccc3)s2)C1", "note": "(stereo not drawn)", "activation": "1270% (active)"}, {"smiles": "COc1ccc2cc(CN(CC3CCCO3)C(=S)NCc3ccco3)c(=O)[nH]c2c1", "note": "(stereo not drawn)", "activation": "1.66%"}, {"smiles": "Cn1nc(-c2ccccc2)c(C(=O)Nc2ccc(C(F)(F)F)cc2)c1Cl", "activation": "26.2% (active)"}, {"smiles": "CN1C(=O)/C(=C\\C=C2/CCCN2C)N(C)C1=S", "activation": "173% (active)"}, {"smiles": "Cn1cc(/C=C/c2cc[n+](C)cc2)c2cc(Cl)ccc21", "activation": "3.84%"}, {"smiles": "O=C(CSc1n[nH]c(-c2cccs2)n1)N1CCOCC1", "activation": "3.55%"}, {"smiles": "COc1ccc(C)cc1NC(=O)CC1COc2ccccc2O1", "note": "(stereo not drawn)", "activation": "8.38%"}, {"smiles": "CC1=Nc2ccccc2/C1=C\\c1nc(-c2ccc(F)cc2)oc1O", "activation": "7.33%"}, {"smiles": "CCN(c1ccc(N=Cc2c(O)n(Cc3ccc(OC)cc3)c(=O)c3ccccc23)cc1)C(C)C", "activation": "9.81%"}, {"smiles": "Cc1ccc(-n2nc(C)c(=O)c(-c3ccccc3)c2NC(=O)c2cccs2)cc1", "activation": "11.8% (active)"}, {"smiles": "Cc1n[nH]c(C)c1N1C(=O)c2cccc3c(N4CCCCCC4)ccc(c23)C1=O", "activation": "5.61%"}, {"smiles": "O=C(COC(=O)Cn1cnc2ccccc21)Nc1cccc2c1C(=O)c1ccccc1C2=O", "activation": "25.4% (active)"}, {"smiles": "O=c1oc2cc(O)ccc2cc1-c1nc2c(s1)CCc1ccccc1-2", "activation": "7.71%"}, {"smiles": "CN(C)c1ccc(/C=C/C(=O)c2cc(Cl)ccc2O)cc1", "activation": "5.68%"}, {"smiles": "COc1ccc(/C=c2\\s/c(=C/C(=O)c3ccc(C)cc3)[nH]c2=O)c(OC)c1", "activation": "10.7%"}, {"smiles": "COC(=O)c1cc(N2CCN(C)CC2)nc2ccccc12", "activation": "9.59%"}, {"smiles": "O=c1c(O)c(-c2cccs2)oc2ccc(Cl)cc12", "activation": "4.87%"}, {"smiles": "CC(=O)c1ccc2c(c1)c(C#N)c1ccccc1[n+]2[O-]", "activation": "174% (active)"}, {"smiles": "O=C(COC(=O)C1(c2ccccc2F)CCCC1)Nc1ncc(C(F)(F)F)cc1Cl", "activation": "4.8%"}, {"smiles": "CN1CCc2c(sc3c2C(=O)NC(c2ccccn2)N3)C1", "note": "(stereo not drawn)", "activation": "1.45%"}, {"smiles": "Fc1ccc(CN2CC[C@H]3C=CCc4cccc(c43)C2)cc1", "activation": "144% (active)"}, {"smiles": "Cc1ccccc1-n1c(=O)n(CCc2ccccc2)c(=O)c2[nH]cnc21", "activation": "8.97%"}, {"smiles": "CC(OC(=O)c1c2c(nc3ccccc13)/C(=C\\c1ccc3c(c1)OCO3)CCC2)C(=O)Nc1ccc(S(N)(=O)=O)cc1", "note": "(stereo not drawn)", "activation": "3.14%"}, {"smiles": "CCc1cccc2cc3c(N)c(C(=O)Nc4ccc(S(=O)(=O)N5CCCC5)cc4)sc3nc12", "activation": "24.8% (active)"}, {"smiles": "N#C/C(=C\\N1CCN(Cc2ccc3c(c2)OCO3)CC1)c1nc2ccccc2s1", "activation": "17.4% (active)"}, {"smiles": "O=C(c1ccccc1C(=O)N1CCN(c2ccccc2)CC1)N1CCN(c2ccccc2)CC1", "activation": "0.49%"}, {"smiles": "COc1ccc(OC)c(S(=O)(=O)N2CCC(C(=O)NCc3ccccn3)CC2)c1", "activation": "7.51%"}, {"smiles": "Cc1c(N=C2N=C(NC(=O)Nc3ccc(Cl)cc3)c3ccccc32)c(=O)n(-c2ccccc2)n1C", "activation": "58.8% (active)"}, {"smiles": "Nc1cccc2c1C(=O)N(c1ccccc1)C2=O", "activation": "7.13%"}, {"smiles": "Cc1ccc(-c2nc3ncccn3c2Nc2ccc3c(c2)OCCO3)o1", "activation": "230% (active)"}, {"smiles": "CCc1cc[n+](-c2nc3ccccc3nc2[N-]S(=O)(=O)c2ccc(Br)s2)cc1", "activation": "-1.89%"}, {"smiles": "COc1ccc(-c2cc3ncc(-c4ccccc4)c(N)n3n2)cc1", "activation": "15.2% (active)"}, {"smiles": "COCCNC(=O)[C@H]1C[C@@H]1[C@H](NP(=O)(c1ccccc1)c1ccccc1)c1ccccc1", "activation": "3770% (active)"}, {"smiles": "NC(=O)c1c(NC(=O)c2ccccc2)sc2c1CCN(Cc1ccccc1)C2", "activation": "105% (active)"}, {"smiles": "COc1cc(/C=C/C(=O)/C=C(O)/C=C/c2ccc(O)c(OC)c2)ccc1O", "activation": "287% (active)"}, {"smiles": "OCCNCc1cccc(OCc2ccc(Cl)cc2)c1", "activation": "173% (active)"}, {"smiles": "O=C(Nc1ccc(Cl)cn1)C1COc2ccccc2O1", "note": "(stereo not drawn)", "activation": "54.7% (active)"}, {"smiles": "Cc1cc(C)n2nc(C(=O)N3CCCC(Nc4ccc(C(C)C)cc4)C3)cc2n1", "note": "(stereo not drawn)", "activation": "11.9% (active)"}, {"smiles": "CC1(C)CC2(CCCN(C(=S)Nc3ccccc3)C2)CCO1", "note": "(stereo not drawn)", "activation": "17.2% (active)"}, {"smiles": "Cn1nnnc1SCCOc1ccc(C#N)cc1", "activation": "-1.4%"}, {"smiles": "CC(=O)Nc1ccc(S(=O)(=O)N2CCN3CCCC3C2)cc1", "note": "(stereo not drawn)", "activation": "6.53%"}, {"smiles": "Cc1nnc(N/N=C/c2ccc(O)c([N+](=O)[O-])c2)[nH]c1=O", "activation": "35.2% (active)"}, {"smiles": "COc1cc2c(cc1NC(=O)COC(=O)/C=C/c1ccc([N+](=O)[O-])cc1)oc1ccccc12", "activation": "4480% (active)"}, {"smiles": "COc1cccc2c1C(=O)c1c(O)c3c(c(O)c1C2=O)C[C@@](O)(C(=O)CO)C[C@@H]3OC1CC(N)C(O)C(C)O1", "note": "(stereo partly drawn)", "activation": "9.17%"}, {"smiles": "CCOC(=O)c1cn(-c2ccc(F)c(F)c2F)c2c(F)c(F)c(F)cc2c1=O", "activation": "10.3%"}, {"smiles": "COc1ccc(C(=O)c2ccsc2N)cc1", "activation": "22% (active)"}, {"smiles": "Cn1cc(/C=C2\\SC(=S)N(NC(=O)c3ccccc3Cl)C2=O)c2ccccc21", "activation": "23.3% (active)"}, {"smiles": "COc1ccccc1C(=O)Oc1ccc2c(c1)O/C(=C\\c1ccncc1)C2=O", "activation": "31.6% (active)"}, {"smiles": "CN(C)CCCN1C(=O)c2cccc3c([N+](=O)[O-])ccc(c23)C1=O", "activation": "38.5% (active)"}, {"smiles": "CC1C2(C)OC(=N)C(C#N)(C(C)O2)C1(C#N)C#N", "note": "(stereo not drawn)", "activation": "13.7% (active)"}, {"smiles": "C=CCn1cc(/C=C/c2cc[n+](C)cc2)c2ccccc21", "activation": "5.8%"}, {"smiles": "CCOc1ccc(NC(=O)COC(=O)CCN2C(=O)C3CC=CCC3C2=O)cc1OCC", "note": "(stereo not drawn)", "activation": "8.79%"}, {"smiles": "CCCn1c(N2CCN(CC(=O)c3c[nH]c4ccccc34)CC2)nc2c1c(=O)[nH]c(=O)n2C", "activation": "8.31%"}, {"smiles": "COC(=O)c1ccc2c(c1)C(C)(C)C(/C=C/c1ccccc1O)=[N+]2C", "activation": "7.52%"}, {"smiles": "O=C(NCc1ccco1)/C(=C\\c1ccco1)NC(=O)c1ccc(Br)o1", "activation": "72.9% (active)"}, {"smiles": "CN1/C(=C\\C=C2\\N=C(c3ccc(F)cc3)OC2=O)C(C)(C)c2ccccc21", "activation": "13.9% (active)"}, {"smiles": "N#Cc1cccc(NC(=O)CSc2ccc3c4c(cccc24)C(=O)c2ccccc2-3)c1", "activation": "15.7% (active)"}, {"smiles": "N#Cc1c(-c2ccccc2F)cc(C2CC2)nc1SCC(=O)c1cccs1", "activation": "14.3% (active)"}, {"smiles": "O=C1c2ccsc2SCCN1Cc1ccc(F)cc1", "activation": "27.7% (active)"}, {"smiles": "COc1ccc(C2OC34CCCCC3C(C#N)(C#N)C2(C#N)C(=N)O4)cc1", "note": "(stereo not drawn)", "activation": "5.98%"}, {"smiles": "O=C(Nc1ccccc1)c1ccc(NCCc2ccccc2)c([N+](=O)[O-])c1", "activation": "5.71%"}, {"smiles": "CC[n+]1c(/C=C/N(C)c2ccccc2)oc2ccc(F)cc21", "activation": "14.5% (active)"}, {"smiles": "COc1ccc(-n2c(C)cc(/C=C3\\SC(=S)N(Cc4ccco4)C3=O)c2C)cc1", "activation": "239% (active)"}, {"smiles": "CCn1cc(/C=C/c2cc[n+](C)cc2)c2ccccc21", "activation": "12.4% (active)"}, {"smiles": "CC(C)(C)OC(=O)N1CC=C2C(C#N)=C(N)C(C#N)(C#N)C(c3cccs3)C2C1", "note": "(stereo not drawn)", "activation": "8.81%"}, {"smiles": "CCOC(=O)C(=O)Nc1nnc(COc2ccccc2)s1", "activation": "9.76%"}, {"smiles": "O=C1CCC[C@@H]2C[C@@]3(C[C@@H]4CCN1[C@H]24)Nc1cc([N+](=O)[O-])ccc1NC3=NC1CCCCC1", "activation": "41.2% (active)"}, {"smiles": "COC(=O)[C@H](C)NC(=O)c1cc2c(cn1)[nH]c1ccccc12", "activation": "10.7%"}, {"smiles": "O=C(NC1CCCCC1)c1cc2nc3c(c(C(F)(F)F)n2n1)CCCC3", "activation": "29.3% (active)"}, {"smiles": "Cc1ccc(NC(=O)COc2ccc(/C=N/NC(=O)CSCc3ccccc3)cc2)cc1", "activation": "58.9% (active)"}, {"smiles": "O=C(/C=C(O)/C=C/c1ccc(O)cc1)/C=C/c1ccc(O)cc1", "activation": "10.7%"}, {"smiles": "O=C(NCc1ccccc1Cl)c1ccc2nc[nH]c2c1", "activation": "6.6%"}, {"smiles": "CCCCCOc1ccc(CN2CCOCC2)cc1Cl", "activation": "74.8% (active)"}, {"smiles": "N#CC(C#N)=C1C=C2C=C(N3CCCCCC3)CCC2CC1", "note": "(stereo not drawn)", "activation": "5.58%"}, {"smiles": "Cc1cc(C)c(C#N)c(SCc2nnc(-c3ccccc3)o2)n1", "activation": "50.8% (active)"}, {"smiles": "COc1cccc(CN2CCNC(=O)C2CC(=O)N(C)Cc2cnccn2)c1OC", "note": "(stereo not drawn)", "activation": "7.66%"}, {"smiles": "Cc1cccc(N2C(=O)c3cccc4c(N)ccc(c34)C2=O)c1", "activation": "0.54%"}, {"smiles": "Cn1c(=O)cc(SCC(=O)NCC2COc3ccccc3O2)c2ccccc21", "note": "(stereo not drawn)", "activation": "7.4%"}, {"smiles": "CC1(C)CC(=O)C(C=Nc2ccc(C(=O)c3ccccc3)cc2N=CC2=C(O)CC(C)(C)CC2=O)=C(O)C1", "activation": "5.75%"}, {"smiles": "O=C(NCc1ccco1)C1Cc2ccccc2CN1C(=O)c1ccco1", "note": "(stereo not drawn)", "activation": "2880% (active)"}, {"smiles": "CC(C)(C)c1cc(NC(=O)c2cccc(S(=O)(=O)N3CCOCC3)c2)no1", "activation": "23.5% (active)"}, {"smiles": "O=C(Nc1ccc(Br)cc1)c1ccc(Br)c(S(=O)(=O)Nc2cccnc2)c1", "activation": "22.2% (active)"}, {"smiles": "O=C(Oc1ccc2ccc(=O)oc2c1)c1cccs1", "activation": "1.63%"}, {"smiles": "C#CC[N+](C)(C)CCCCCCCCCC", "activation": "45.3% (active)"}, {"smiles": "CCOC(=O)c1c(=O)n(O)c2ccc(OC)cc2[n+]1[O-]", "activation": "8.7%"}]}]}
